For 2 molecules, solubility and IC50 results are on record in ChEMBL document CHEMBL2157989, “Synthesis and biological evaluation of antibody conjugates of phosphate prodrugs of cytotoxic DNA alkylators for the targeted treatment of cancer” (J Med Chem, 2012).

Series [1] in a line: Solubility of the compound in 100% buffer at pH 7 at 1.5 mg sonicated for 45 mins followed by centrifugation for 45 mins by UV/Vis spectroscopy. Type of series: physicochemical.
The nature of series [2]: Solubility of the compound in 5% DMA and 95% buffer at pH 7 at 1.5 mg sonicated for 45 mins followed by centrifugation for 45 mins by UV/Vis spectroscopy. Type of series: physicochemical. The method, boiled down: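 For buffers with 5% or less DMA, a 50 mM stock of compound in DMA is diluted 20–100 times into pH 7.0 buffer. It is then sonicated for 45 min and centrifuged at 1400g for 45 min. Supernatant is quantified by UV/vis at 340 nm, with ε of 41500 (DC1–SR₂ compounds) or 34500 M⁻¹ cm⁻¹ (phosphate prodrugs).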

Series [3] in a line: Solubility of the compound in 10% DMA and 90% buffer at pH 7 at 1.5 mg sonicated for 45 mins followed by centrifugation for 45 mins by UV/Vis spectroscopy. The format is physicochemical. The method, boiled down:
(§1)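 About 1.5 mg of compound is sonicated for 45 min in pH 7.0 buffer containing 10% or 20% DMA, then centrifuged at 1400g for 45 min. Supernatant concentration is read by UV/vis at 340 nm. ε at pH 7.0 is 41500 M⁻¹ cm⁻¹ for DC1–SR₂ compounds and 34500 M⁻¹ cm⁻¹ for phosphate prodrugs.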

The nature of series [4]: Solubility of the compound in 20% DMA and 80% buffer at pH 7 at 1.5 mg sonicated for 45 mins followed by centrifugation for 45 mins by UV/Vis spectroscopy. The format is physicochemical. The method, boiled down: as §1
The subject of the next series is Ramos. Nature of the series: Cytotoxicity against human Ramos cells assessed as cell survival after 72 hrs by clonogenic assay. Type of series: functional, cell-based. The method, boiled down:
(§2)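 Cells were kept in RPMI 1640 with 10% heat-inactivated FBS at 37 °C and 6% CO₂. They were plated at 1000–5000 cells/well and exposed to 0–3 nM test agent for 72 h. Medium was then replaced and colonies grew for 7–10 days in total after plating. Colonies were fixed and stained with 0.2% crystal violet in 10% formalin/PBS, then counted. Surviving fraction = colonies in treated wells / colonies in control wells; IC₅₀ was taken from this.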

Series [5] in a line: Cytotoxicity against human NAMALWA cells assessed as cell survival after 72 hrs by clonogenic assay. The format is functional, cell-based. Particulars: NAMALVA. In a few lines:
as §2

The test system of a further series is HL-60. Nature of the series: Cytotoxicity against human HL60 cells assessed as cell survival after 72 hrs by clonogenic assay. Type of series: functional, cell-based. Conditions: HL-60, 72 h. In a few lines: as §2
The test system of the next series is COLO 205. Nature of the series: Cytotoxicity against human COLO205 cells assessed as cell survival after 72 hrs by clonogenic assay. Type of series: functional, cell-based. Particulars: COLO 205, 72 h. The method, boiled down: as §2
The nature of series [6]: Solubility in water at 1.5 mg sonicated for 45 mins followed by centrifugation for 45 mins by UV/Vis spectroscopy. Type of series: physicochemical. Particulars: 0.75 h. In a few lines: (§3)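 Solid compound (~1.5 mg) in the stated solvent was sonicated 45 min, then centrifuged at 1400g for 45 min. The supernatant concentration was read by UV/vis at 340 nm, using ε = 41500 M⁻¹ cm⁻¹ for the free phenols and 34500 M⁻¹ cm⁻¹ for the phosphate prodrugs (pH 7.0 values).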

A short description of series [7]: Solubility in toluene at 1.5 mg sonicated for 45 mins followed by centrifugation for 45 mins by UV/Vis spectroscopy. Type of series: physicochemical. Particulars: 0.75 h. The method, boiled down: as §3
Series [8] in a line: Solubility in ethyl acetate at 1.5 mg sonicated for 45 mins followed by centrifugation for 45 mins by UV/Vis spectroscopy. Conditions: 0.75 h. The format is physicochemical. The method, boiled down:
as §3

Series [9] is described as follows: Solubility in hexane at 1.5 mg sonicated for 45 mins followed by centrifugation for 45 mins by UV/Vis spectroscopy. Type of series: physicochemical. Conditions: 0.75 h. In a few lines: as §3
Series [10] can be described thus: Solubility in chloroform at 1.5 mg sonicated for 45 mins followed by centrifugation for 45 mins by UV/Vis spectroscopy. Type of series: physicochemical. Conditions: 0.75 h. In a few lines:
as §3

A short description of series [11]: Solubility in dichloromethane at 1.5 mg sonicated for 45 mins followed by centrifugation for 45 mins by UV/Vis spectroscopy. Type of series: physicochemical. Particulars: 0.75 h.
Series [12] is described as follows: Solubility in ethanol at 1.5 mg sonicated for 45 mins followed by centrifugation for 45 mins by UV/Vis spectroscopy. The format is physicochemical. Conditions: 0.75 h. In a few lines:
as §3

Series [13] in a line: Solubility in methanol at 1.5 mg sonicated for 45 mins followed by centrifugation for 45 mins by UV/Vis spectroscopy. The format is physicochemical. Conditions: 0.75 h. The method, boiled down: as §3
Series [14] in a line: Solubility in DMSO at 1.5 mg sonicated for 45 mins followed by centrifugation for 45 mins by UV/Vis spectroscopy. Type of series: physicochemical. Conditions: 0.75 h. The method, boiled down: as §3
Series [15] can be described thus: Solubility in DMA at 1.5 mg sonicated for 45 mins followed by centrifugation for 45 mins by UV/Vis spectroscopy. Type of series: physicochemical. Particulars: 0.75 h. In a few lines: as §3
Series [16] in a line: Solubility in DMF at 1.5 mg sonicated for 45 mins followed by centrifugation for 45 mins by UV/Vis spectroscopy. Type of series: physicochemical. Particulars: 0.75 h. In a few lines: as §3
The nature of series [17]: Solubility in THF at 1.5 mg sonicated for 45 mins followed by centrifugation for 45 mins by UV/Vis spectroscopy. The format is physicochemical. Particulars: 0.75 h.
A short description of series [18]: Solubility in dioxane at 1.5 mg sonicated for 45 mins followed by centrifugation for 45 mins by UV/Vis spectroscopy. Type of series: physicochemical. Conditions: 0.75 h.
Series [19] can be described thus: Solubility in acetone at 1.5 mg sonicated for 45 mins followed by centrifugation for 45 mins by UV/Vis spectroscopy. Type of series: physicochemical. Conditions: 0.75 h.

Molecules are shown by their SMILES. Converted amounts (≈) assume the structure as drawn.

As a reminder, the solubility is the dissolved amount per volume that the medium holds. For orientation: IC50 means the concentration that gives 50% inhibition. With `CSSC(C)(C)CCC(=O)Nc1ccc2[nH]c(C(=O)Nc3ccc4[nH]c(C(=O)N5C[C@@H](CCl)c6c5cc(O)c5ccccc65)cc4c3)cc2c1`, the solubility at 0.75 h in series [1] was less than 0.1 µM; in series [2] it was less than 1 µM; in series [3] it was 1 µM (≈ 0.726 µg/mL); in series [4], 3 µM (≈ 2.18 µg/mL). In addition, the IC50 came out at 18 pM in the series with Ramos, 21 pM in series [5], 25 pM in the series with HL-60 and 220 pM with COLO 205. For the same molecule, the solubility entry in series [6], in series [7], in series [8], in series [9], in [10] and in series [11] was “Insoluble” in each case. For the same molecule, the solubility entry was “Insoluble” in series [12]; “Insoluble” in series [13]; “soluble” in [14]; “soluble” in series [15]; “soluble” in [16]; “soluble” in [17]. The solubility result in series [18] and in series [19] was “soluble” in each case.

On to `CSSCCC(=O)Nc1ccc2[nH]c(C(=O)Nc3ccc4[nH]c(C(=O)N5C[C@@H](CCl)c6c5cc(O)c5ccccc65)cc4c3)cc2c1`, for which the solubility at 0.75 h in [1] is less than 0.1 µM; in series [2], less than 1 µM; in series [3], 1 µM (≈ 0.684 µg/mL); in series [4], 3 µM (≈ 2.05 µg/mL). Besides, the IC50 in the series with Ramos turned out to be 22 pM; in series [5], 10 pM; in the series on HL-60, 32 pM; in the series on COLO 205, 250 pM. Besides, the solubility entry in series [6], in series [7], in series [8], in series [9], in series [10] and in [11] was “Insoluble” in each case. In addition, the solubility result is “Insoluble” in [12]; “Insoluble” in series [13]; “soluble” in series [14]; “soluble” in [15]; “soluble” in series [16]; “soluble” in series [17]. The solubility entry in series [18] and in series [19] was “soluble” throughout.
